Experimental data: ChEMBL document CHEMBL1148648, “Novel 1,3-disubstituted 8-(1-benzyl-1H-pyrazol-4-yl) xanthines: high affinity and selective A2B adenosine receptor antagonists” (J Med Chem, 2006)
pKi: −log10 of the molar value.

Assays:
[1] = molecular target: Adenosine receptors; A1 & A2b (Homo sapiens) (UniProt P30542+P29275); assay: Selectivity for human adenosine A2b receptor over adenosine A1 receptor; format: protein assay
[2] = molecular target: T1, Adenosine receptor A2b (Homo sapiens, UniProt P29275); assay: Displacement of [3H]ZM241385 from human adenosine A2b receptor expressed in HEK cells; format: cell-based, HEK293
T1 sequence (P29275 whole entry): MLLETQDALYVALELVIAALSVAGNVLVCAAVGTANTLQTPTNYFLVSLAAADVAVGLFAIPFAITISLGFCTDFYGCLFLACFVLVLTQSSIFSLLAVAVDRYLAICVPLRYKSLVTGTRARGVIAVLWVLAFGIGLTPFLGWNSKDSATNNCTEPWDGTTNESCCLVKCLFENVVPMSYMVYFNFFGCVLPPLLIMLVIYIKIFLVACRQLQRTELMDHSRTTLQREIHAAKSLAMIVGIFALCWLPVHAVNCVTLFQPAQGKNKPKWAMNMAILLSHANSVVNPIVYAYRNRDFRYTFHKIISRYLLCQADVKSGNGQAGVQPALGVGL

[3] = molecular target: Adenosine receptor A2a (Homo sapiens, UniProt P29274); assay: Displacement of [3H]ZM-241385 from human adenosine A2a receptor expressed in HEK cells; format: cell-based, HEK293
Chain of Adenosine receptor A2a (P29274 whole entry): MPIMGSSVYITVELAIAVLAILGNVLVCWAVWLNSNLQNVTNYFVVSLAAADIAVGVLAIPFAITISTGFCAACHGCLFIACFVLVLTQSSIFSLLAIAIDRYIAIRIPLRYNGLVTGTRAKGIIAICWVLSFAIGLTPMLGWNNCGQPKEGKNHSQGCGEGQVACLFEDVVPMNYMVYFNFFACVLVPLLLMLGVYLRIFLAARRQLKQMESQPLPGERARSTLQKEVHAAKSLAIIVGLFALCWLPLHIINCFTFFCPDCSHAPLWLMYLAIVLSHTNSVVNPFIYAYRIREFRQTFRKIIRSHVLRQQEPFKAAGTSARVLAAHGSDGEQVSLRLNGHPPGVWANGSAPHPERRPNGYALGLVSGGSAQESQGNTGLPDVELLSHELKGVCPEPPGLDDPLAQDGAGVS

[4] = molecular target: T2, Adenosine receptor A1 (Homo sapiens, UniProt P30542); assay: Displacement of [3H]CPX from human adenosine A1 receptor expressed in CHO cells
T2 sequence (P30542 whole entry): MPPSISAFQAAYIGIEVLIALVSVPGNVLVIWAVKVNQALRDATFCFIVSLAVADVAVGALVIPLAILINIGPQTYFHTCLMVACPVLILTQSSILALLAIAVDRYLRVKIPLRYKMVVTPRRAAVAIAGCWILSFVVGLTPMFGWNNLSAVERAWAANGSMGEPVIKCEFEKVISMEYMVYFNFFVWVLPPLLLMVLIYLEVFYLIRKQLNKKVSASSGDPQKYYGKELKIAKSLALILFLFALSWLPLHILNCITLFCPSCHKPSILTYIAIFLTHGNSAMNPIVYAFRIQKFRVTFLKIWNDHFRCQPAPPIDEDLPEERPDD

[5] = molecular target: T3, Adenosine receptor A3 (Homo sapiens, UniProt P0DMS8); assay: Displacement of [125I]AB-MECA from human adenosine A3 receptor expressed in CHO cells; format: cell-based
T3 sequence (P0DMS8 whole entry): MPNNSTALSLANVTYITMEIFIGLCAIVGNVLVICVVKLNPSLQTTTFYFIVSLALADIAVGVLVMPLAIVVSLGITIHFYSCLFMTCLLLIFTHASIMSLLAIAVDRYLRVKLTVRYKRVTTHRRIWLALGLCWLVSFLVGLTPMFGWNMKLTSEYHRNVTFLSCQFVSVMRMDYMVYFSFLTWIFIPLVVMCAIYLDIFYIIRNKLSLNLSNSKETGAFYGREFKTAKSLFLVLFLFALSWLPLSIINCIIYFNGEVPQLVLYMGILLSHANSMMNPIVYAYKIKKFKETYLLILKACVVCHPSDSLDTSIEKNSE
Summary of the method: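 Membranes from CHO cells stably expressing human A3 receptor, prepared like the A2B membranes. Incubated 90 min at 25 °C with gentle agitation, then filtered and washed 4× in ice-cold TM buffer. Nonspecific binding was defined with 1 µM IB-MECA.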

[6] = molecular target: Adenosine A2 receptor (Homo sapiens) (UniProt P29275+P29274); assay: Selectivity for human adenosine A2b receptor over adenosine A2a receptor; format: protein assay
[7] = molecular target: Adenosine receptors; A2b & A3 (Homo sapiens) (UniProt P29275+P0DMS8); assay: Selectivity for human adenosine A2b receptor over adenosine A3 receptor; format: protein assay

SMILES | Ratio Ki [1] | pKi [2] | pKi [3] | pKi [4] | pKi [5] | Ratio Ki [6] | Ratio Ki [7]
CCCn1c(=O)c2nc(-c3cnn(Cc4ccccc4Cl)c3)[nH]c2n(CCC)c1=O | 3 | 7.70 | 7.31 | 7.23 |  |  | 
CCCn1c(=O)c2[nH]c(-c3cnn(Cc4cccc(C(F)(F)F)c4)c3)nc2n(CCC)c1=O | 12 | 7.85 | 6.40 | 6.77 | 6.82 | 27 | 10
CCCn1c(=O)c2nc(-c3cnn(Cc4cccc(Cl)c4)c3)[nH]c2n(CCC)c1=O | 2 | 7.74 | 7.10 | 7.51 |  | 4 | 
CCCn1c(=O)c2nc(-c3cnn(Cc4ccccc4C)c3)[nH]c2n(CCC)c1=O | 0.6 |  |  |  |  | 2 | 
CCCn1c(=O)c2[nH]c(-c3cnn(Cc4ccc(C)cc4)c3)nc2n(CCC)c1=O |  | 7.40 | 7.10 | 7.42 |  |  | 
CCn1c(=O)c2nc(-c3cnn(Cc4ccccc4)c3)[nH]c2n(CC)c1=O | 30 |  |  |  |  | 6 | 
CCCn1c(=O)c2nc(-c3cn[nH]c3)[nH]c2n(CCC)c1=O | 2 |  |  |  |  | 23 | 2
CCCn1c(=O)c2nc(-c3cnn(CCCc4ccccc4)c3)[nH]c2n(CCC)c1=O | 0.7 | 7.00 | 6.66 | 7.11 |  | 2 | 
CCCn1c(=O)c2nc(-c3cnn(Cc4cccc(Cl)c4F)c3)[nH]c2n(CCC)c1=O | 9 | 7.24 | 6.06 | 6.28 |  | 13 | 
CCCn1c(=O)c2nc(-c3cnn(Cc4cccc(C)c4)c3)[nH]c2n(CCC)c1=O | 1 |  |  |  |  | 2 | 
CCCn1c(=O)c2[nH]c(-c3cnn(Cc4ccccc4)c3)nc2n(CCC)c1=O | 7 | 7.96 | 6.54 | 7.12 | 6.77 | 26 | 15
CCn1c(=O)c2nc(-c3cnn(Cc4cccc(C(F)(F)F)c4)c3)[nH]c2n(CC)c1=O | 44 | 7.89 | 6.35 | 6.24 |  | 34 | 
CC(C)Cn1c(=O)c2[nH]c(-c3cnn(Cc4cccc(C(F)(F)F)c4)c3)nc2n(CC(C)C)c1=O |  | 6.52 | 5.37 | 5.51 |  |  | 
CC(C)Cn1c(=O)c2nc(-c3cnn(Cc4cccc(C(F)(F)F)c4)c3)[nH]c2n(CC(C)C)c1=O | 10 |  |  |  |  | 14 | 
CCCn1c(=O)c2nc(-c3cnn(Cc4cccc(OC)c4)c3)[nH]c2n(CCC)c1=O | 1 | 7.47 | 7.15 | 7.47 |  | 2 | 
CCCn1c(=O)c2[nH]c(-c3cn[nH]c3)nc2n(CCC)c1=O |  | 8.05 | 6.64 | 7.70 | 7.64 |  | 
CCCn1c(=O)c2nc(-c3cnn(Cc4ccc(F)c(F)c4)c3)[nH]c2n(CCC)c1=O | 7 | 7.46 | 6.55 | 6.77 |  | 8 | 
CC(C)Cn1c(=O)c2nc(-c3cnn(Cc4cccc(F)c4)c3)[nH]c2n(CC(C)C)c1=O | 1 |  |  |  |  | 1 | 
CCCn1c(=O)c2nc(-c3cnn(Cc4ccc(C)cc4)c3)[nH]c2n(CCC)c1=O | 1 |  |  |  |  | 2 | 
CCCn1c(=O)c2[nH]c(-c3cnn(Cc4cccc(C)c4F)c3)nc2n(CCC)c1=O |  | 7.36 | 6.34 | 6.41 |  |  | 
CC(C)Cn1c(=O)c2[nH]c(-c3cnn(Cc4ccccc4)c3)nc2n(CC(C)C)c1=O |  | 5.90 | 5.96 | 6.21 |  |  | 
